Test results taken from ChEMBL document CHEMBL2151003, “Synthesis and antitumor activity of ring A modified glycyrrhetinic acid derivatives” (Eur J Med Chem, 2011).
Calls of active or inactive are those of the source. No cut-off for these calls is given here.

How the values were obtained:
[1] = Cytotoxicity against human 518A2 cells after 96 hrs by SRB assay; assay type: functional, cell-based
In short: (§1)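 Monolayer cultures in RPMI 1640 with 10% heat-inactivated FBS and penicillin/streptomycin, 37 °C, 5% CO2. Exponentially growing cells were seeded, then treated 24 h later with serial dilutions (0–30 µM; DMSO or DMF ≤0.5% final) for 96 h. Cells were fixed with 10% TCA at 4 °C, stained with 0.4% SRB and solubilized in 10 mM Tris base; A570 was read. IC50 came from semi-log dose–response curves, ≥3 independent experiments.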

[2] = test system: DLD-1; test: Cytotoxicity against human DLD1 cells after 96 hrs by SRB assay; assay type: functional, cell-based; in short: as §1
[3] = test system: A549; test: Cytotoxicity against human A549 cells after 96 hrs by SRB assay; assay type: functional, cell-based; in short: as §1
[4] = Cytotoxicity against human A253 cells after 96 hrs by SRB assay; assay type: functional, cell-based; in short: as §1
[5] = Cytotoxicity against human Lipo cells after 96 hrs by SRB assay; assay type: functional, cell-based; in short: as §1
[6] = test system: MCF7; test: Cytotoxicity against human MCF7 cells after 96 hrs by SRB assay; assay type: functional, cell-based; in short: as §1
[7] = test system: SW-1736; test: Cytotoxicity against human SW1736 cells after 96 hrs by SRB assay; assay type: functional, cell-based; in short: as §1
[8] = test system: 8505C; test: Cytotoxicity against human 8505C cells after 96 hrs by SRB assay; assay type: functional, cell-based; in short: as §1
[9] = test system: A2780; test: Cytotoxicity against human A2780 cells after 96 hrs by SRB assay; assay type: functional, cell-based; in short: as §1
[10] = test system: A549; test: Induction of apoptosis in human A549 cells assessed as apoptotic effect after 24 to 48 hrs by trypan blue cell counting analysis; assay type: functional
In short: (§2)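 A549 cells (approx. 500,000 per flask) were grown 24 h, then given compound-containing medium for about 24–48 h. Collected cells were pelleted, washed in PBS and mixed 1:1 with 0.4% trypan blue in PBS, pH 7.2. An automated counter distinguished cells with intact and with damaged membranes. Results are % apoptosis ± standard error, 6 experiments each.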

[11] = test system: A549; test: Induction of apoptosis in human A549 cells assessed as appearance of green fluorescent cells at 20 uM after 24 to 48 hrs by acridine orange/ethidium bromide staining based fluorescence microscopy; assay type: functional, cell-based
In short: (§3)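 Approx. 500,000 A549 cells per flask were grown 24 h, then exposed to compound-containing medium for 24–48 h. Cells from the supernatant were pelleted, washed and resuspended in PBS, mixed with AO/EB and examined by fluorescence microscopy. Green fluorescence was scored as apoptotic and red nuclei as necrotic; the read-out is qualitative.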

[12] = test system: HCT-116; test: Cytotoxicity against human HCT116 cells after 96 hrs by SRB assay; assay type: functional, cell-based; in short: as §1
[13] = test system: A-431; test: Cytotoxicity against human A431 cells after 96 hrs by SRB assay; assay type: functional, cell-based; in short: as §1
[14] = test system: HT-29; test: Cytotoxicity against human HT-29 cells after 96 hrs by SRB assay; assay type: functional, cell-based; in short: as §1
[15] = test system: A549; test: Induction of apoptosis in human A549 cells assessed as apoptotic effect at 60 uM after 24 to 48 hrs by trypan blue cell counting analysis; assay type: functional; in short: as §2
[16] = test system: A549; test: Induction of apoptosis in human A549 cells assessed as appearance of green fluorescent cells at 60 uM after 24 to 48 hrs by acridine orange/ethidium bromide staining based fluorescence microscopy; assay type: functional, cell-based; in short: as §3

| Structure (SMILES) | IC50 [1] [µmol] | IC50 [2] [µmol] | IC50 [3] [µmol] | IC50 [4] [µmol] | IC50 [5] [µmol] | IC50 [6] [µmol] | IC50 [7] [µmol] | IC50 [8] [µmol] | IC50 [9] [µmol] | Activity [10] [%] | Activity [11] | IC50 [12] [µmol] | IC50 [13] [µmol] | IC50 [14] [µmol] | Activity [15] [%] | Activity [16] |
| --- | --- | --- | --- | --- | --- | --- | --- | --- | --- | --- | --- | --- | --- | --- | --- | --- |
| COC(=O)[C@@]1(C)CC[C@]2(C)CC[C@]3(C)C(=CC(=O)[C@@H]4[C@@]5(C)CC/C(=N\OC(=O)[C@H](C)NC(=O)OC(C)(C)C)C(C)(C)[C@@H]5CC[C@]43C)[C@@H]2C1 | 16.49 | 19.1 | 15.83 | 14.12 | 18.99 | 15.17 | 14.61 | 15.47 | 12.03 | 68.54 | Active | – | – | – | – | – |
| CCOC(=O)[C@@]1(C)CC[C@]2(C)CC[C@]3(C)C(=CC(=O)[C@@H]4[C@@]5(C)C[C@H](F)[C@@H](O)C(C)(C)[C@@H]5CC[C@]43C)[C@@H]2C1 | > 30 | > 30 | > 30 | > 30 | > 30 | > 30 | – | – | – | – | – | > 30 | > 30 | 24.72 | 80.32 | Active |
